Test results taken from ChEMBL document CHEMBL1145087 (J Med Chem, 2003).

Experiments:
Estrogen receptor [1] = biological target: T1, Estrogen receptor (Homo sapiens, UniProt Q92731+P03372); experiment: Antagonistic efficacy against human estrogen receptor; assay type: functional
Method in brief: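 Cotransfection LUC reporter assay for hER. Antagonist efficacy is the % maximal inhibition of a standard agonist (estradiol is the reference agonist for hER) applied at its EC50.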

Androgen receptor [2] = biological target: T2, Androgen receptor (Homo sapiens, UniProt P10275); experiment: biochemical
T2 sequence (P10275 whole entry): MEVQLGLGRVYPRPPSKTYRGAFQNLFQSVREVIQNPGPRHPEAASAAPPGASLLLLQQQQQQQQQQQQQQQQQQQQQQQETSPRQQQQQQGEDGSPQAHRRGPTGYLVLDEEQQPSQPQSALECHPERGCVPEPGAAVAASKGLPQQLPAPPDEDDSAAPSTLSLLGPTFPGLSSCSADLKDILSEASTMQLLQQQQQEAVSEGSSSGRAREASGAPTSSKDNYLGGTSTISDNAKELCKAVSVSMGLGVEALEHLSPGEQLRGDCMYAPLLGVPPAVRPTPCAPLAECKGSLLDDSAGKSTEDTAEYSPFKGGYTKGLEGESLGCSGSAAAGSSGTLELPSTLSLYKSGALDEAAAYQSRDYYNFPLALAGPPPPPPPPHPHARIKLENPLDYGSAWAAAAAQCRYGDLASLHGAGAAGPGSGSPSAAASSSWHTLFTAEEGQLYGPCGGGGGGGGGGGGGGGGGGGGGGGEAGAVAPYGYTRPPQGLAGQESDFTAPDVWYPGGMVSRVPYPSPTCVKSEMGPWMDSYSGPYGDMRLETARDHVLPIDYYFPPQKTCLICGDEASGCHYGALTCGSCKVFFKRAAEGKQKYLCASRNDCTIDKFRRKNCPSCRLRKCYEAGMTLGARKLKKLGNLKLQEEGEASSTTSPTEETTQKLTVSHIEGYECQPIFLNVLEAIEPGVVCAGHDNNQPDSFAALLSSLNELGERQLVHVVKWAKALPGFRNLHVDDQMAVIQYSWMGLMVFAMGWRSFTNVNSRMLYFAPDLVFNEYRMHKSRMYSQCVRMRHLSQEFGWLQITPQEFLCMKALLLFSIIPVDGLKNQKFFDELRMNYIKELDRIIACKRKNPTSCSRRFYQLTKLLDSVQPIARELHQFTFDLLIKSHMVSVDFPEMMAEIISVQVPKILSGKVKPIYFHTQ

Progesterone receptor [3] = biological target: T3, Progesterone receptor (Homo sapiens, UniProt P06401); experiment: Agonistic activity against human progesterone receptor in T47D breast cancer cells; assay type: functional, cell-based
T3 sequence (P06401 whole entry): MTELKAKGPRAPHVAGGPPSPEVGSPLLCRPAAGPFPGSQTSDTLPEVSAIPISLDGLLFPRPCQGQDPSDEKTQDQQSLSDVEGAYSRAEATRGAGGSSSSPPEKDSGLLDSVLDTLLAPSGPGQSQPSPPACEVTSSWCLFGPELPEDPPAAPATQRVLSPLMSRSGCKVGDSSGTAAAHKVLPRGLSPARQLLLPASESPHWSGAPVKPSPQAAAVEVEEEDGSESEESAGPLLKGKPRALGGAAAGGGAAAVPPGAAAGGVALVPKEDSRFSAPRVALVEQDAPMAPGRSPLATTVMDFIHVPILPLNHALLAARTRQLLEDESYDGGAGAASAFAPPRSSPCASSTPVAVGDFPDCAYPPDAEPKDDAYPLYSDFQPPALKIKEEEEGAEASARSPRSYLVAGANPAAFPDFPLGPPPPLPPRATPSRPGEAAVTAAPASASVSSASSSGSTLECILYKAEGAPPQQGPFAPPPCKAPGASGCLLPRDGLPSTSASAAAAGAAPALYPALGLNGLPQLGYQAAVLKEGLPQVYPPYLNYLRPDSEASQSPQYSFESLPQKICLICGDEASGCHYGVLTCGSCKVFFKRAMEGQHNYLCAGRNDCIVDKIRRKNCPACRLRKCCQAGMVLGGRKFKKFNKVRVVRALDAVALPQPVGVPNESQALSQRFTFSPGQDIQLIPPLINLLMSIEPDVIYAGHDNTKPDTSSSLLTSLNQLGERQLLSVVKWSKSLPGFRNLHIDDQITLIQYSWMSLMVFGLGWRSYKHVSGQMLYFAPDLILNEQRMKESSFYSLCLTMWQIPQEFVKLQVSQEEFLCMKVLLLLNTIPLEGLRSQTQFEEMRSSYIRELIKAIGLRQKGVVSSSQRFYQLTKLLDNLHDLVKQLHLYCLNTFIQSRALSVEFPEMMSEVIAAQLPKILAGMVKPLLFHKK

[4] = biological target: T4, Progesterone receptor (Homo sapiens) (UniProt P06401); experiment: Percent agonistic effect towards human progesterone receptor in CV-1 cells; assay type: functional, cell-based
T4 sequence (whole entry): T3 sequence (P06401 whole entry)

Homo sapiens [5] = species: Homo sapiens; experiment: Relative potency for human estrogen and progesterone receptors
Glucocorticoid receptor [6] = biological target: T5, Glucocorticoid receptor (Homo sapiens, UniProt P04150)
T5 sequence (P04150 whole entry): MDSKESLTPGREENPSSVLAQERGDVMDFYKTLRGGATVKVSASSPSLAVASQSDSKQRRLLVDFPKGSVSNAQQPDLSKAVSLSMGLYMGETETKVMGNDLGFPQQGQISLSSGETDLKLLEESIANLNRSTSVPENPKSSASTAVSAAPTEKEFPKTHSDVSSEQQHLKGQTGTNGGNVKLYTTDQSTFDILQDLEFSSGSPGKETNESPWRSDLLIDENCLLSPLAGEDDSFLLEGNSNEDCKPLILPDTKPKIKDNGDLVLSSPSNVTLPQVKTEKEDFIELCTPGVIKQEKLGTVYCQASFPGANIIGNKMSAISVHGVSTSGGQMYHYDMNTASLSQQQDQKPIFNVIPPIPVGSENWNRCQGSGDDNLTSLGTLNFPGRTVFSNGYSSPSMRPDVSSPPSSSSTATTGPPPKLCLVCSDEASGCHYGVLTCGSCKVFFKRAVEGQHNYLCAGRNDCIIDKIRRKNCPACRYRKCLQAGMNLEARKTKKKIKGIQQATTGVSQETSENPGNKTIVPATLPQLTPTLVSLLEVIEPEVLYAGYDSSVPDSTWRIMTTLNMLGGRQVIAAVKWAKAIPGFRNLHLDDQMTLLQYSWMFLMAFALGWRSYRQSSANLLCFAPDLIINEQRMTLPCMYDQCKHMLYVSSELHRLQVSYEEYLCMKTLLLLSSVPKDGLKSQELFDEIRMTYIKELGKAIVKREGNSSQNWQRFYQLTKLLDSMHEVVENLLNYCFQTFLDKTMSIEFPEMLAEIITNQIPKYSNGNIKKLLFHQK

Homo sapiens [7] = species: Homo sapiens; experiment: Relative potency for human glucocorticoid and progesterone receptors
Progesterone receptor [8] = biological target: T3, Progesterone receptor; experiment: Agonistic activity against human progesterone receptor in CV-1 cells; assay type: functional, cell-based
Progesterone receptor [9] = biological target: T3, Progesterone receptor; experiment: Binding affinity towards human progesterone receptor A isoform using progesterone as radioligand
Androgen receptor [10] = biological target: T2, Androgen receptor
[11] = biological target: T4, Progesterone receptor (Homo sapiens); experiment: Percent agonistic effect towards human progesterone receptor in T47D breast cancer cells; assay type: functional, cell-based
Homo sapiens [12] = species: Homo sapiens; experiment: Relative potency for human mineralocorticoid and progesterone receptors
Estrogen receptor [13] = biological target: T1, Estrogen receptor
Homo sapiens [14] = species: Homo sapiens; experiment: Relative potency for human androgen and progesterone receptors
Glucocorticoid receptor [15] = biological target: T5, Glucocorticoid receptor; experiment: Inhibition of Dexamethasone binding to human glucocorticoid receptor expressed in baculovirus […] cells

Ki (Androgen receptor [2]) | EC50 (Progesterone receptor [3]) | Efficacy [4] | Ratio (Homo sapiens [5]) | IC50 (Glucocorticoid receptor [6]) | Ratio (Homo sapiens [7]) | EC50 (Progesterone receptor [8]) | Ki (Progesterone receptor [9]) | IC50 (Androgen receptor [10]) | Efficacy [11] | Ratio (Homo sapiens [12]) | Ratio (Homo sapiens [14]) | Ki (Glucocorticoid receptor [15]) | SMILES | Efficacy (Estrogen receptor [1]) | IC50 (Estrogen receptor [13])
> 1000 nM | 28 nM | 176% | > 1000 | 2050 nM | 387 | – | 0.62 nM | 640 nM | 55% | > 1000 | 121 | 207 nM | CC1=CC(C)(C)Nc2ccc3c(c21)/C(=C/c1ccccc1)Oc1ccc(F)cc1-3 | – | –
> 1000 nM | 41 nM | 132% | > 1000 | 860 nM | 139 | 6.2 nM | 0.59 nM | – | 53% | > 1000 | > 1000 | 386 nM | CSc1ccccc1/C=C1\Oc2ccc(F)cc2-c2ccc3c(c21)C(C)=CC(C)(C)N3 | – | –
> 1000 nM | 19 nM | 178% | > 1000 | 650 nM | 181 | 3.6 nM | 0.55 nM | 820 nM | 49% | > 1000 | 228 | 236 nM | CC1=CC(C)(C)Nc2ccc3c(c21)/C(=C/c1ccccc1C)Oc1ccc(F)cc1-3 | – | –
819 nM | 26 nM | 172% | > 1000 | 320 nM | 119 | 2.7 nM | 1.2 nM | 1500 nM | 59% | > 1000 | 556 | 493 nM | CC1=CC(C)(C)Nc2ccc3c(c21)/C(=C/c1ccccc1N(C)C)Oc1ccc(F)cc1-3 | – | –

SMILES | Ki (Androgen receptor [2]) | EC50 (Progesterone receptor [3]) | Efficacy [4] | Ratio (Homo sapiens [5]) | IC50 (Glucocorticoid receptor [6]) | Ratio (Homo sapiens [7]) | EC50 (Progesterone receptor [8]) | Ki (Progesterone receptor [9]) | IC50 (Androgen receptor [10]) | Efficacy [11] | Ratio (Homo sapiens [12]) | Ratio (Homo sapiens [14]) | Ki (Glucocorticoid receptor [15]) | Efficacy (Estrogen receptor [1]) | IC50 (Estrogen receptor [13])
CC1=CC(C)(C)Nc2ccc3c(c21)/C(=C/c1ccco1)Oc1ccc(F)cc1-3 | > 1000 nM | 21 nM | 138% | 749 | 109 nM | 64 | 1.7 nM | 4.7 nM | 258 nM | 64% | > 1000 | 152 | 140 nM | 51% | 1273 nM
COc1ccccc1/C=C1\Oc2ccc(F)cc2-c2ccc3c(c21)C(C)=CC(C)(C)N3 | 439 nM | 8 nM | 154% | > 1000 | 90 nM | 97 | – | 3.8 nM | – | 40% | > 1000 | > 1000 | 277 nM | 34% | 1885 nM
CC1=CC(C)(C)Nc2ccc3c(c21)/C(=C/c1ncccc1C)Oc1ccc(F)cc1-3 | > 1000 nM | 12 nM | 125% | > 1000 | 188 nM | – | 4.5 nM | 0.42 nM | 203 nM | 49% | > 1000 | – | 874 nM | – | –
